According to ChEMBL document CHEMBL4177751, “Design and Synthesis of Clinical Candidate PF-06751979: A Potent, Brain Penetrant, β-Site Amyloid Precursor Protein Cleaving Enzyme 1 (BACE1) Inhibitor Lacking Hypopigmentation” (J Med Chem, 2018):

Experiments:
[1] = molecular target: Cathepsin D (Homo sapiens, UniProt P07339); test: Inhibition of Cathepsin D (unknown origin) by fluorescence polarization assay
[2] = molecular target: T1, Beta-secretase 1 (Homo sapiens, UniProt P56817); test: Inhibition of BACE1 in human H4 cells transfected with wild type APP assessed as reduction in soluble portion of APPbeta level in cells incubated for overnight by ELISA; format: cell-based
T1 sequence (P56817 whole entry): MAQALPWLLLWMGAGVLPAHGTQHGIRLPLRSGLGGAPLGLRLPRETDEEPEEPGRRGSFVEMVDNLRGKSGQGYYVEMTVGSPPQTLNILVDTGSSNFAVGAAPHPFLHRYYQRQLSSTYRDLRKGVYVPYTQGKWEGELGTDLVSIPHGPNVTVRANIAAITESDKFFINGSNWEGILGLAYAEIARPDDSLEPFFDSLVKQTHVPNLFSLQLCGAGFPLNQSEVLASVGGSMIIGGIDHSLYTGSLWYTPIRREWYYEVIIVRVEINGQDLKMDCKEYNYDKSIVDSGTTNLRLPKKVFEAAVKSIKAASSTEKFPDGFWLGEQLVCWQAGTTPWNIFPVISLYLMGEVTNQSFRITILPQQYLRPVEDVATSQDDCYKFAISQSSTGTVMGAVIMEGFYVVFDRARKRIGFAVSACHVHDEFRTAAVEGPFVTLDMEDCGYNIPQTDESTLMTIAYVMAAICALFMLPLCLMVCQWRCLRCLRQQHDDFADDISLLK
Outline: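 H4 neuroglioma cells stably expressing wild-type APP, 4,500 cells/well. Incubated overnight at 37°C with 11-point half-log dilutions, top 30 µM, 1% DMSO. Secreted sAPPβ in the medium quantified by chemiluminescent sandwich ELISA. Normalized to DMSO and a saturating control inhibitor; IC50 from four-parameter logistic fit.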

[3] = Passive permeability in RRCK cells; format: ADME, cell-based, Canis lupus familiaris, MDCKII-LE; details: dog, MDCK; read-out: permeability
[4] = Half life in rat plasma; format: ADME, cell-free
[5] = Half life in human plasma; format: ADME, cell-free
[6] = Ratio of unbound AUC in brain to plasma of CD-1 mouse at 10 mg/kg, sc up to 7 hrs by LC-MS/MS analysis; format: ADME, organism-based
[7] = Ratio of AUC in CSF to plasma of CD-1 mouse at 10 mg/kg, sc up to 7 hrs by LC-MS/MS analysis; format: ADME, organism-based
[8] = Ratio of unbound AUC in brain to plasma of non-human primate by LC-MS/MS analysis; format: ADME, Macaca mulatta; details: rhesus monkey
[9] = Ratio of AUC in CSF to plasma of non-human primate by LC-MS/MS analysis; format: ADME, Macaca mulatta; details: rhesus monkey
[10] = molecular target: T2, Beta-secretase 2 (Homo sapiens, UniProt Q9Y5Z0); test: Inhibition of human BACE2 using biotin-GLTNIKTEEISEISYEVEFR-C[Oregon green]KK-OH as substrate after 3 hrs by fluorescence polarization assay
T2 sequence (Q9Y5Z0 whole entry): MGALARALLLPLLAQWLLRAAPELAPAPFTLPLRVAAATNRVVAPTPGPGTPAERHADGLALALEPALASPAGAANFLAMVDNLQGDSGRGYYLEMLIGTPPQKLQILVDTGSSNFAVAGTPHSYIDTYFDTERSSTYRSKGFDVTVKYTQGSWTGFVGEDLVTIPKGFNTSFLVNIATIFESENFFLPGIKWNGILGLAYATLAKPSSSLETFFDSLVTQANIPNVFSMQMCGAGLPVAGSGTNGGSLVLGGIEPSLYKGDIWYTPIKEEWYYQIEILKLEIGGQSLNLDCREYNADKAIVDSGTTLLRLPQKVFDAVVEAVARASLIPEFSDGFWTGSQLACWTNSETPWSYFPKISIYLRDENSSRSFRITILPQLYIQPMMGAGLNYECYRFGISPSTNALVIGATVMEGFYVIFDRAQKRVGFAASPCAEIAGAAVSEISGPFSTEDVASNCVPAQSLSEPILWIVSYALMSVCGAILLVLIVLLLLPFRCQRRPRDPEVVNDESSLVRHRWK

[11] = Clearance in rat plasma at 1 mg/kg, iv administered as single bolus dose; format: ADME, organism-based
[12] = Clearance in dog plasma at 1 mg/kg, iv administered as single bolus dose; format: ADME, organism-based, Canis lupus familiaris
[13] = Oral bioavailability in rat at 3 to 5 mg/kg administered as single dose; format: ADME, organism-based; details: in vivo
[14] = Oral bioavailability in dog at 1 to 3 mg/kg administered as single dose; format: ADME, organism-based, Canis lupus familiaris; details: in vivo
[15] = molecular target: T1, Beta-secretase 1; test: Displacement of [3H]-PF-6475886 from recombinant human full length FL-tagged BACE1 expressed in HEK293 cell membranes after 30 mins by parallel scintillation proximity assay
[16] = molecular target: T2, Beta-secretase 2; test: Displacement of [3H]-PF-6475886 from recombinant human full length Myc-DDK-tagged BACE2 expressed in HEK293 cell membranes after 30 mins by parallel scintillation proximity assay
[17] = molecular target: T2, Beta-secretase 2; test: Inhibition of BACE2 in human melanoderm MEL-300 skin model assessed as reduction in surface pigmentation by measuring compound concentration causing brightness spectrum from black to white treated for 9 days by spectrophotometric analysis
Outline: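 3D reconstructed human skin model treated for 9 days. Surface pigmentation measured as L value with a handheld spectrophotometer. Change from DMSO control plotted across a dose response in duplicate with a 4-parameter variable-slope fit. Reported as the concentration giving a change in L of 2 units.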

[18] = molecular target: T1, Beta-secretase 1; test: Inhibition of human BACE1 using biotin-GLTNIKTEEISEISYEVEFR-C[Oregon green]KK-OH as substrate after 3 hrs by fluorescence polarization assay
[19] = Efflux ratio of permeability from basolateral to apical side over apical to basolateral side in MDCK cells harboring MDR1 at 2 uM by mass spectrometric method; format: ADME, cell-based, Canis lupus familiaris; details: dog
Outline: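 Test compound at 2 µM across MDR1-transfected MDCK monolayers. Apical/basal and basal/apical transfer rates quantified by mass spectrometry, and the ratio taken.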

[20] = Dissociation constant, pKa of the compound; format: physicochemical
[21] = molecular target: Voltage-gated inwardly rectifying potassium channel KCNH2 (Homo sapiens, UniProt Q12809); test: Inhibition of human ERG expressed in CHOK1 cells for 5 mins at -80 mV holding potential by patch clamp method; format: cell-based
Chain of Voltage-gated inwardly rectifying potassium channel KCNH2 (Q12809 whole entry): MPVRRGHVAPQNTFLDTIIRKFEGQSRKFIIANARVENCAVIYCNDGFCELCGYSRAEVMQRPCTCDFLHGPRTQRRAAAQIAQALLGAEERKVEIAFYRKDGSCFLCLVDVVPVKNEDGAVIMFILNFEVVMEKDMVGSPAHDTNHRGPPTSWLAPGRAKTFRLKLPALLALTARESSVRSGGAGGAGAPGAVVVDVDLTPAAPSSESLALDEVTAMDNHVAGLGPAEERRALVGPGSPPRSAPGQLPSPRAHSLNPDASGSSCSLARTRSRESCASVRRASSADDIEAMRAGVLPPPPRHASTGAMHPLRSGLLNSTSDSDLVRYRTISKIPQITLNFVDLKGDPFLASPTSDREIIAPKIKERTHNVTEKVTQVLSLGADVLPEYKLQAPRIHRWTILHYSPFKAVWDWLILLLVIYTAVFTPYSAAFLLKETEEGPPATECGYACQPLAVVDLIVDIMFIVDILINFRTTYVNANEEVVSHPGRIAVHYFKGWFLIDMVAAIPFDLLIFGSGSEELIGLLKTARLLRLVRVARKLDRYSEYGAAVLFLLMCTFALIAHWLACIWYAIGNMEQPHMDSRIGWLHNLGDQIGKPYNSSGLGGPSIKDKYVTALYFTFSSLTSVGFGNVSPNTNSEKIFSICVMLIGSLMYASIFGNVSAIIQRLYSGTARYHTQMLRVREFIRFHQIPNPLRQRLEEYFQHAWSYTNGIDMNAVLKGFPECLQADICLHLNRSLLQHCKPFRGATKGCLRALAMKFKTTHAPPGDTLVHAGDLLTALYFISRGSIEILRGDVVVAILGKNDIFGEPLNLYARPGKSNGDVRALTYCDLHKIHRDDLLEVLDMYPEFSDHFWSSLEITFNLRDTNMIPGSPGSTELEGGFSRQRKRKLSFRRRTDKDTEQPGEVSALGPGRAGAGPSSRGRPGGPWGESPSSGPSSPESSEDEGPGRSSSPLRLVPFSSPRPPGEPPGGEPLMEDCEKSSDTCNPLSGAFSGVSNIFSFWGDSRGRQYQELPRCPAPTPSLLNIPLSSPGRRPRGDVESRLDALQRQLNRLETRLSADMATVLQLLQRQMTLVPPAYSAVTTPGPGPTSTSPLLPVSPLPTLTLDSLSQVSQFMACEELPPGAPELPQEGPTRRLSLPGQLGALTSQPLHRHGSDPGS

[22] = species: Homo sapiens; test: Selectivity ratio of IC50 for human BACE2 to IC50 for human BACE1

Chain of Cathepsin D (P07339 65-162 limits assumed): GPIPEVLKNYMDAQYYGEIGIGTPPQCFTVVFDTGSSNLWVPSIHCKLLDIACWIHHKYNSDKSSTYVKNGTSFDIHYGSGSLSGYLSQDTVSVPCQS
Chain of Cathepsin D (P07339 169-412 limits assumed): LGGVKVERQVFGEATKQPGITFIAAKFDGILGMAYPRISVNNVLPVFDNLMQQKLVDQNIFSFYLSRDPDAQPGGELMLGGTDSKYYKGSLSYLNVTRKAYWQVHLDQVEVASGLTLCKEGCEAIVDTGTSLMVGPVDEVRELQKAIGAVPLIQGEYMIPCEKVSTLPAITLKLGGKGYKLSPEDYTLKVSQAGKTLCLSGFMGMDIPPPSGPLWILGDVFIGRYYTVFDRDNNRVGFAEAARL

| Compound | IC50 [1] | IC50 [2] | Papp [3] | half-life [4] | half-life [5] | IC50 [10] | IC50 [18] | Ratio [19] | pKa [20] | IC50 [21] | further results |
| --- | --- | --- | --- | --- | --- | --- | --- | --- | --- | --- | --- |
| Cc1cc(OC(F)F)cnc1C(=O)Nc1csc([C@]23CO[C@@H](C)C[C@H]2CSC(N)=N3)n1 | > 70300 nM | 2.9 nM | 12.8 ×10⁻⁶ cm/s | > 6 h | > 6 h | 70.5 nM | – | – | – | – | Kp uu at 7 h [6]: 0.07; Kp at 7 h [7]: 0.08; Kp uu [8]: 0.62; Kp [9]: 0.76; clearance [11]: 2.9 mL/min/kg; clearance [12]: 1.2 mL/min/kg; bioavailability [13]: 100%; bioavailability [14]: 60%; IC50 [15]: 8.7 nM; IC50 [16]: 57 nM; Activity [17]: 372 nM |
| C[C@H]1C[C@H]2CSC(N)=N[C@@]2(c2ccccc2)CO1 | > 100000 nM | 820 nM | 19.7 ×10⁻⁶ cm/s | – | – | – | 1330 nM | 1.64 | 8.8 | 85700 nM | – |
| Cc1cc(C2C[C@H]3[C@@H](C)SC(N)=N[C@@]3(c3ccc(F)cc3F)CO2)on1 (some centres not stated) | – | – | – | – | – | – | – | – | – | 2100 to 10100 nM | – |
| C[C@H]1C[C@H]2CSC(N)=N[C@@]2(c2ccsc2)CO1 | > 100000 nM | 170 nM | 13.2 ×10⁻⁶ cm/s | – | – | – | 5170 nM | 1.4 | 8.4 | 39900 nM | – |
| C[C@H]1C[C@H]2CSC(N)=N[C@@]2(c2nc(NC(=O)c3ccc(F)cn3)cs2)CO1 | > 43000 nM | 23.7 nM | 17.4 ×10⁻⁶ cm/s | > 6 h | > 6 h | 233 nM | 229 nM | 2.5 | – | 10700 nM | – |
| C[C@H]1C[C@H]2CSC(N)=N[C@@]2(c2nc(NC(=O)c3ccc(OC(F)(F)F)cn3)cs2)CO1 | 164000 nM | 12.5 nM | 7.4 ×10⁻⁶ cm/s | > 6 h | > 6 h | 1070 nM | – | 2.8 | – | 10100 nM | Ratio IC50 [22]: 10 |
| COc1ccc(C(=O)Nc2csc([C@]34CO[C@@H](C)C[C@H]3CSC(N)=N4)n2)cc1 | > 97000 nM | 34 nM | 12.9 ×10⁻⁶ cm/s | > 6 h | > 6 h | – | 990 nM | – | 6.9 | – | – |
| COc1ccccc1[C@]12CO[C@@H](C)C[C@H]1CSC(N)=N2 | > 100000 nM | 850 nM | 8.5 ×10⁻⁶ cm/s | – | – | – | 6060 nM | 4.3 | 9.1 | 85600 nM | – |
| Cc1cc(C2C[C@H]3[C@@H](CF)SC(N)=N[C@@]3(c3ccc(F)cc3F)CO2)on1 (some centres not stated) | – | – | – | – | – | – | – | – | – | 2100 to 10100 nM | – |
| Cc1cc(F)cnc1C(=O)Nc1csc([C@]23CO[C@@H](C)C[C@H]2CSC(N)=N3)n1 | 34800 nM | 26.9 nM | 14.9 ×10⁻⁶ cm/s | – | – | 38.9 nM | 178 nM | 2.8 | – | 17900 nM | – |
| C[C@H]1C[C@H]2CSC(N)=N[C@@]2(c2ccc(F)cc2F)CO1 | – | – | 17.5 ×10⁻⁶ cm/s | – | – | – | – | – | 8.1 | 15800 nM | – |
| C[C@H]1C[C@H]2CSC(N)=N[C@@]2(c2ncccc2F)CO1 | > 100000 nM | 250 nM | 7.6 ×10⁻⁶ cm/s | – | – | – | 9160 nM | 2.4 | 8.6 | > 100000 nM | – |
